Key:
Assay type in all cases: functional, cell-based
[1] = test system: UACC-62; assay: Antitumor activity against human UACC62 cells by SRB colorimetric assay
Outline: (§1)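 NCI sulforhodamine B colorimetric growth assay in 96-well plates. Each compound tested at four concentrations in 10-fold dilutions. Doxorubicin as positive control. IC50 taken from concentration–response curves as the concentration giving 50% reduction in cell growth versus untreated control cells.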

[2] = Antitumor activity against human PCO3 cells by SRB colorimetric assay; outline: as §1
[3] = test system: 786-0; assay: Antitumor activity against human 786-0 cells by SRB colorimetric assay; outline: as §1
[4] = test system: HT-29; assay: Antitumor activity against human HT-29 cells by SRB colorimetric assay; outline: as §1
[5] = test system: MCF7; assay: Antitumor activity against human MCF7 cells by SRB colorimetric assay; outline: as §1
[6] = test system: K562; assay: Antitumor activity against human K562 cells by SRB colorimetric assay; outline: as §1
[7] = test system: OVCAR; assay: Antitumor activity against human OVCAR cells by SRB colorimetric assay; outline: as §1
[8] = test system: NCI-H460; assay: Antitumor activity against human NCI-H460 cells by SRB colorimetric assay; outline: as §1

Structure (SMILES)	IC50 [1] [µM]	IC50 [2] [µM]	IC50 [3] [µM]	IC50 [4] [µM]	IC50 [5] [µM]	IC50 [6] [µM]	IC50 [7] [µM]	IC50 [8] [µM]
CC(C)=NNC(=O)c1cc2c([nH]c3ccccc32)c(-c2ccc([N+](=O)[O-])cc2)n1	> 100	> 100	> 100	> 100	> 100	> 100	> 100	> 100
CC(C)=NNC(=O)c1cc2c([nH]c3ccccc32)c(-c2cccc([N+](=O)[O-])c2)n1	> 100	> 100	> 100	> 100	> 100	> 100	> 100	> 100
COc1ccc(-c2nc(C(=O)NN=C(C)C)cc3c2[nH]c2ccccc23)cc1	40.7	> 100	> 100	> 100	> 100	> 100	> 100	> 100
CN(C)c1ccc(-c2nc(C(=O)NN=C3CCCC3)cc3c2[nH]c2ccccc23)cc1	18.8	20.4	> 100	55.6	22.6	13.4	> 100	80.9
COc1ccc(-c2nc(C(=O)NN=C3CCCC3)cc3c2[nH]c2ccccc23)cc1O	> 100	> 100	97	–	> 100	> 100	> 100	> 100
O=C(N/N=C/c1ccccc1Cl)c1cc2c([nH]c3ccccc32)c(-c2ccccc2)n1	2.16	2.52	2.16	1.25	6.13	1.45	2.84	4.57
O=C(NN=C1CCCCC1)c1cc2c([nH]c3ccccc32)c(-c2ccccc2Cl)n1	21.6	18.3	24.5	40.4	6.19	> 100	20.8	54.1
O=C(N/N=C/c1ccccc1Cl)c1cc2c([nH]c3ccccc32)c(-c2cccc([N+](=O)[O-])c2)n1	35.7	16.6	17	15.3	14.1	68.1	> 100	28.9
COc1ccc(/C=N/NC(=O)c2cc3c([nH]c4ccccc43)c(-c3ccc(O)cc3)n2)cc1	3.85	–	62	95.6	> 100	87.4	0.37	9.82
COc1ccc(/C=N/NC(=O)c2cc3c([nH]c4ccccc43)c(-c3ccc(OC)cc3)n2)cc1	91.4	> 100	> 100	> 100	71.4	> 100	> 100	35.1
Cn1c2ccccc2c2cc(C(=O)N/N=C/c3ccccc3Cl)nc(-c3ccccc3)c21	> 100	> 100	> 100	> 100	> 100	> 100	> 100	> 100
O=C(N/N=C/c1ccccc1Cl)c1cc2c([nH]c3ccccc32)c(-c2ccc([N+](=O)[O-])cc2)n1	2.53	18	2.75	3.85	18	6.35	4.55	38.1
CN(C)c1ccc(/C=N/NC(=O)c2cc3c4ccccc4n(C)c3c(-c3cccc([N+](=O)[O-])c3)n2)cc1	> 100	> 100	1.24	> 100	> 100	> 100	> 100	> 100
COc1ccc(-c2nc(C(=O)N/N=C/c3ccccc3)cc3c2[nH]c2ccccc23)cc1	3.45	26.5	93.4	36	36	3.22	32.3	3.45
COc1ccc(-c2nc(C(=O)NN=C(C)C)cc3c2[nH]c2ccccc23)cc1O	> 100	> 100	70	> 100	> 100	> 100	> 100	> 100
CC(C)=NNC(=O)c1cc2c([nH]c3ccccc32)c(-c2ccc(O)cc2)n1	35.4	19.7	24.3	> 100	24.3	18.1	> 100	38.1
O=C(N/N=C/c1ccc([N+](=O)[O-])cc1)c1cc2c([nH]c3ccccc32)c(-c2cccc([N+](=O)[O-])c2)n1	3.27	24.8	> 100	7.34	12.8	4.26	46.7	6.76

Structure (SMILES)	IC50 [1] [µM]	IC50 [2] [µM]	IC50 [3] [µM]	IC50 [4] [µM]	IC50 [5] [µM]	IC50 [6] [µM]	IC50 [7] [µM]	IC50 [8] [µM]
CN(C)c1ccc(/C=N/NC(=O)c2cc3c([nH]c4ccccc43)c(-c3ccccc3)n2)cc1	87.1	87.1	> 100	> 100	75.9	> 100	75.9	> 100
O=C(NN=C1CCCC1)c1cc2c([nH]c3ccccc32)c(-c2ccc(O)cc2)n1	> 100	> 100	> 100	> 100	78.1	> 100	> 100	> 100
O=C(NN=C1CCCC1)c1cc2c([nH]c3ccccc32)c(-c2cccc([N+](=O)[O-])c2)n1	> 100	> 100	> 100	> 100	> 100	> 100	> 100	> 100
COc1ccc(-c2nc(C(=O)N/N=C/c3ccc([N+](=O)[O-])cc3)cc3c2[nH]c2ccccc23)cc1	> 100	> 100	> 100	> 100	> 100	> 100	> 100	> 100
O=C(N/N=C/c1ccc([N+](=O)[O-])cc1)c1cc2c([nH]c3ccccc32)c(-c2ccccc2)n1	4.78	8.6	29.7	15.1	21.3	4.29	14.4	5.16
CN(C)c1ccc(/C=N/NC(=O)c2cc3c([nH]c4ccccc43)c(-c3ccc(O)cc3)n2)cc1	88.2	–	> 100	> 100	> 100	> 100	1.26	69.5
O=C(N/N=C/c1ccccc1)c1cc2c([nH]c3ccccc32)c(-c2cccc([N+](=O)[O-])c2)n1	1.19	> 100	3.76	1.93	2.61	1.24	6.14	1.93
O=C(NN=C1CCCCC1)c1cc2c([nH]c3ccccc32)c(-c2ccc(O)cc2)n1	7.86	7.68	15	10.3	8.33	10.3	13.2	13.2
COc1ccc(-c2nc(C(=O)NN=C3CCCC3)cc3c2[nH]c2ccccc23)cc1	76.4	> 100	> 100	> 100	> 100	> 100	> 100	> 100
CC(C)=NNC(=O)c1cc2c([nH]c3ccccc32)c(-c2ccccc2Cl)n1	19.1	25.6	> 100	38.9	26.7	21.7	64.2	> 100
COc1ccc(-c2nc(C(=O)NN=C3CCCCC3)cc3c2[nH]c2ccccc23)cc1	11.7	10.3	18.6	14	9.14	10.3	12.8	20.2
CN(C)c1ccc(/C=N/NC(=O)c2cc3c([nH]c4ccccc43)c(-c3ccc([N+](=O)[O-])cc3)n2)cc1	> 100	> 100	> 100	> 100	> 100	> 100	> 100	> 100
O=C(N/N=C/c1ccc([N+](=O)[O-])cc1)c1cc2c([nH]c3ccccc32)c(-c2ccc([N+](=O)[O-])cc2)n1	> 100	> 100	> 100	> 100	> 100	> 100	> 100	> 100
O=C(NN=C1CCCCC1)c1cc2c([nH]c3ccccc32)c(-c2ccccc2)n1	31.2	27.5	> 100	47.3	32.5	55.9	78	68.9
COc1ccc(-c2nc(C(=O)N/N=C/c3ccccc3)cc3c4ccccc4n(C)c23)cc1	> 100	> 100	1.39	> 100	> 100	> 100	> 100	> 100
O=C(N/N=C/c1ccccc1)c1cc2c([nH]c3ccccc32)c(-c2ccc([N+](=O)[O-])cc2)n1	11.8	15.9	29.9	18.8	25	14.4	2.05	13.8
CN(C)c1ccc(-c2nc(C(=O)NN=C3CCCCC3)cc3c2[nH]c2ccccc23)cc1	> 100	> 100	> 100	–	> 100	> 100	> 100	> 100

From ChEMBL document CHEMBL1914299, “Synthesis and antitumor activity of β-carboline 3-(substituted-carbohydrazide) derivatives” (Bioorg Med Chem, 2011)
